Active and inactive are the calls of the source. No cut-off for these calls is given here.

Drawing on ChEMBL document CHEMBL3108685, “Exploring the chemical space of G-quadruplex binders: discovery of a novel chemotype targeting the human telomeric sequence” (J Med Chem, 2013), this text covers Activity, ΔTm and IC50 for four compounds.

In data set [1] the test system is BJ. Briefly: Induction of DNA damage response in human BJ cells expressing human TERT assessed as phosphorylation of gamma H2AX at 1 uM after 24 hrs by DAPI staining-based immunofluorescence analysis. In kind it is cell-based. Summed up: (§1)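 BJ-HELT and BJ-hTERT fibroblasts grown in D-MEM with 10% FCS and 2 mM glutamine, exposed to 1 μM for 24 h. Cells fixed in 2% formaldehyde, permeabilized with 0.25% Triton X-100, stained with anti-γH2AX plus FITC secondary, and counterstained with DAPI. 200 cells scored on triplicate slides. Mean ± SD of at least three experiments.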

The species named for data set [2] is Homo sapiens. Description: Binding affinity to human Tel24 G-quadruplex DNA assessed as change in melting temperature up to 20 uM by FRET assay. Summed up:
(§2)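 FRET melting: target oligos labelled 5′-DABCYL / 3′-fluorescein, 0.25 μM, with ligand in 50 mM potassium buffer (10 mM LiOH, 50 mM KCl, pH 7.4). Samples denatured at 95 °C for 5 min, cooled slowly overnight, then ramped to 90 °C and back to 30 °C at 0.2 °C/min. Excitation 488 nm, emission 520 nm. Tm taken from first derivative; at least three repeats, errors ±0.2 °C.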

The next data set has as its system U2OS. Briefly: Cytotoxicity against human U2OS cells assessed as inhibition of cell survival after 4 days by clonogenic assay. In kind it is functional, cell-based. Summed up: (§3)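 Cells seeded at 5 × 10^2 per 60 mm dish and treated 24 h later across a dose series for 4 days, then colony formation scored. Surviving fraction = treated/control absolute survival. IC50 from dose–response. Mean ± SD of three independent experiments.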

Data set [3] concerns HT-29. Briefly: Induction of apoptosis in human HT-29 cells assessed as late apoptotic cells at 2 uM measured on day 5 by Annexin V/propidium iodide staining-based flow cytometric analysis (reference value: 10%). The class given is functional.
Data set [4] concerns HT-29. Description: Cytotoxicity against human HT-29 cells assessed as inhibition of cell survival after 4 days by clonogenic assay. The class given is functional, cell-based. Summed up: as §3
The species entered for data set [5] is Homo sapiens. Description: Displacement of thiazole orange from human Tel24 G-quadruplex DNA up to 28 uM by fluorescent intercalator displacement assay. Summed up:
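Tel24 unlabelled (0.6 μM) preloaded with thiazole orange (1.2 μM) in 10 mM Tris, 50 mM KCl, pH 7.4. Ligand added in increasing amounts and fluorescence emission followed. Displacement % = 100 − (F/F0 × 100), with F0 the signal before ligand, plotted against concentration. At least three repeats, each in triplicate.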

For data set [6], the species on record is Homo sapiens. Description: Binding affinity to human Tel24 G-quadruplex DNA at 2:1 ligand/DNA ratio by NMR analysis.
The subject of data set [7] is BJ. Description: Induction of DNA damage response in human BJ cells expressing SV40 early region protein HELT assessed as phosphorylation of gamma H2AX at 1 uM after 24 hrs by DAPI staining-based immunofluorescence analysis relative to control. The class given is functional. Summed up: as §1
Data set [8] has as its system HT-29. Description: Induction of apoptosis in human HT-29 cells assessed as early apoptotic cells at 2 uM measured on day 5 by Annexin V/propidium iodide staining-based flow cytometric analysis (reference value: 4%). The class given is functional. Background: Flow cytometry measures light scatter and fluorescence of single cells or particles in a stream.
Data set [9] concerns HT-29. Description: Cell cycle arrest in human HT-29 cells assessed as accumulation at subG1 phase at 2 uM by […]propidium iodide staining-based flow cytometric analysis. The class given is functional. As to conditions: TDE = time-dependent effect. Summed up:
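HT29 cells cultured with or without 2 μM and sampled on days 4, 5 and 6. Cells fixed in 70% ethanol, stained 30 min at room temperature in the dark with PI (50 μg/mL) plus RNase A, and analysed by flow cytometry (20000 events). Sub-G1 fraction taken as the apoptotic measure.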

For data set [10], the system named is BJ. Briefly: Induction of telomere dysfunction induced foci in human BJ cells expressing SV40 early protein HELT assessed as increase in gamma H2AX/TRF1 co-localization at 1 uM by deconvolution microscopy relative to control. The class given is functional. Summed up: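 BJ-HELT fibroblasts given 1 μM, then double immunofluorescence for γH2AX and TRF1 with DAPI, imaged by deconvolution microscopy. In a single plane, 30 γH2AX-positive cells scored; cells with at least four γH2AX/TRF1 colocalizations counted as TIF-positive. Mean TIFs per nucleus also scored. Mean ± SD, three experiments.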

For the next data set, the system named is HeLa. Briefly: Cytotoxicity against human HeLa cells assessed as inhibition of cell survival after 4 days by clonogenic assay. The class given is functional, cell-based. Summed up:
as §3

The species named for data set [11] is Homo sapiens. Description: Binding affinity to human Tel24 G-quadruplex DNA assessed as change in melting temperature at 10 uM by FRET assay. Summed up: as §2
The species named for data set [12] is Homo sapiens. Briefly: Binding affinity to human Tel24 G-quadruplex DNA assessed as change in DNA topology by CD spectroscopic analysis. Summed up:
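CD spectra recorded at 25 °C, 220–320 nm, on annealed Tel24 (40 μM) with or without an excess of ligand. Buffer 10 mM Tris-HCl, 50 mM KCl, pH 7.4; 1 mm path length. Average of three scans, buffer baseline subtracted. Time constant 4 s, bandwidth 2 nm, scan rate 20 nm min−1.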

Data set [13] concerns BJ. Description: Cytotoxicity against human BJ cells expressing human TERT assessed as cell viability up to 3 uM after 4 days by MTT assay. The class given is cell-based. As to conditions: 96 h. Summed up:
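BJ-hTERT cells seeded at 3 × 10^3 per well and treated 24 h later with 0, 1, 2 or 3 μM for 4 days. MTT (5 mg/mL stock in PBS) added, followed by 4 h at 37 °C. Formazan dissolved in isopropanol and OD read at 540 nm. Mean ± SD of three experiments.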
Background: Tetrazolium assays rely on reduction of a dye to a coloured formazan, in cell work by metabolically active cells.

Data set [14] is filed under the species Homo sapiens. Description: Binding affinity to human kit1 G-quadruplex DNA assessed as change in melting temperature at 10 uM by FRET assay. Summed up: as §2
For data set [15], the species on record is Homo sapiens. Description: Binding affinity to human c-myc G-quadruplex DNA assessed as change in melting temperature at 10 uM by FRET assay. Summed up: as §2
For data set [16], the species on record is Homo sapiens. Briefly: Binding affinity to human TBA G-quadruplex DNA assessed as change in melting temperature at 10 uM by FRET assay. Summed up: as §2
The species entered for data set [17] is Homo sapiens. Briefly: Binding affinity to human kit2 G-quadruplex DNA assessed as change in melting temperature at 10 uM by FRET assay. Summed up: as §2

A word on the ΔTm: it is the shift of the melting midpoint relative to a reference. The term IC50 denotes the midpoint of a concentration-inhibition curve. On to `Cn1c(=O)c2cc(C(=O)NCCN3CCC(Cc4ccccc4)CC3)sc2c2ccccc21`, for which the Activity entry in the data set on BJ [1] was “Non-toxic”; with U2OS it was “Dose-dependent effect”; with HT-29 [3] it was 30%; in the data set on HT-29 [4] it was “Dose-dependent effect”; in the data set on BJ [7], 60%; in the data set with HT-29 [8], 37%. The Activity entry with HT-29 [9] is “tde”; in the data set with BJ [10] it was “<=50%”; with HeLa it was “Dose-dependent effect”; in the data set on BJ [13] it was “Non-toxic”. Moreover, the ΔTm in the data set filed under Homo sapiens [2] turned out to be 11 °C. Besides, the IC50 amounted to 1000 nM with U2OS (96 h); 1000 nM in the data set with HT-29 [4] (HT-29, 96 h); 1000 nM in the data set with HeLa (96 h). The result in the data set listed under Homo sapiens [5], in the data set filed under Homo sapiens [6], in the data set filed under Homo sapiens [11] and in the data set listed under Homo sapiens [12] was Active.
With `COc1ccc(NC(=O)c2ccc(CN3CCC(Cc4ccccc4)CC3)cc2)cc1OC`, the Activity result in the data set on BJ [1] is “Non-toxic”. The outcome in the data set listed under Homo sapiens [2], in the data set listed under Homo sapiens [14], in the data set listed under Homo sapiens [15], in the data set listed under Homo sapiens [5], in the data set filed under Homo sapiens [16] and in the data set listed under Homo sapiens [17] was inactive. Besides, the outcome in the data set with BJ [7] was Active.
Consider `Cc1cc(NC(=O)c2cc(-c3ccccc3O)no2)nn1CC(=O)N1CCOCC1`, for which the result in the data set listed under Homo sapiens [14], in the data set listed under Homo sapiens [15], in the data set listed under Homo sapiens [16] and in the data set listed under Homo sapiens [17] was inactive.
Turning to `Clc1ccc2[nH]c(-c3ccc(OCCCN4CCN(c5ccccc5)CC4)cc3)nc2c1`, the Activity entry in the data set on BJ [1] is reported as “Non-toxic”. In addition, the result in the data set filed under Homo sapiens [2], in the data set listed under Homo sapiens [14], in the data set listed under Homo sapiens [15], in the data set listed under Homo sapiens [5], in the data set filed under Homo sapiens [16] and in the data set filed under Homo sapiens [17] was inactive. The outcome in the data set with BJ [7] was Active.
